Assay results taken from ChEMBL document CHEMBL3243919, “11,12-Secoprostaglandins. 3. 8-Alkylthio(sulfinyl and sulfonyl)-12-hydroxyalkanoic acids and related compounds” (J Med Chem, 1977).
One block for each molecule: values may come before it. The source made the active and inactive calls. The rule behind the calls is not given here.

Key:
Mus musculus [1] = species on record: Mus musculus; assay: Binding affinity to prostanoid receptor in [8-14C]adenine-treated CD-1 mouse ovary assessed as increase in c-AMP production at 1 ug/ml after 30 mins by paper chromatographic analysis in presence of phosphodiesterase inhibitor theophylline relative to control; type: tissue-based; settings: Female gonad
How it was run: (§1)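 Mouse ovaries, three per incubation (15-25 mg), preincubated 1 h at 37 °C with shaking in aerated Krebs-Ringer phosphate buffer pH 7.2 containing [8-14C]adenine. Theophylline and test compound (in Me2SO) were then added, with a further 30 min at 37 °C. Stopped with trichloroacetic acid, homogenized and centrifuged. [14C]-cAMP isolated, including paper chromatography. Result is fold increase over untreated ovaries.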

Mus musculus [2] = species on record: Mus musculus; assay: Binding affinity to prostanoid receptor in [8-14C]adenine-treated CD-1 mouse ovary assessed as increase in c-AMP production at 25 ug/ml after 30 mins by paper chromatographic analysis in presence of phosphodiesterase inhibitor theophylline relative to control; type: tissue-based; settings: Female gonad; how it was run: as §1
Mus musculus [3] = species on record: Mus musculus; assay: Binding affinity to prostanoid receptor in [8-14C]adenine-treated CD-1 mouse ovary assessed as increase in c-AMP production at 50 ug/ml after 30 mins by paper chromatographic analysis in presence of phosphodiesterase inhibitor theophylline relative to control; type: tissue-based; settings: Female gonad; how it was run: as §1
Mus musculus [4] = species on record: Mus musculus; assay: Binding affinity to prostanoid receptor in [8-14C]adenine-treated CD-1 mouse ovary assessed as increase in c-AMP production at 100 ug/ml after 30 mins by paper chromatographic analysis in presence of phosphodiesterase inhibitor theophylline relative to control; type: tissue-based; settings: Female gonad; how it was run: as §1
Rattus norvegicus [5] = species on record: Rattus norvegicus; assay: Binding affinity to prostanoid receptor in rat lipocytes assessed as compound equivalent to cold PGE1 in displacing [3H]-PGE1 from receptor after 60 mins; type: cell-based
How it was run: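 Test compound incubated with 0.4 ng [3H]-PGE1 and 125 µg rat lipocyte binding preparation for 60 min at 37 °C. Bound [3H]-PGE1 then measured. Three test concentrations, run in duplicate.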

Mus musculus [6] = species on record: Mus musculus; assay: Binding affinity to prostanoid receptor in [8-14C]adenine-treated CD-1 mouse ovary assessed as increase in c-AMP production at 10 ug/ml after 30 mins by paper chromatographic analysis in presence of phosphodiesterase inhibitor theophylline relative to control; type: tissue-based; settings: Female gonad; how it was run: as §1
Mus musculus [7] = species on record: Mus musculus; assay: Binding affinity to prostanoid receptor in [8-14C]adenine-treated CD-1 mouse ovary assessed as increase in c-AMP production at 200 ug/ml after 30 mins by paper chromatographic analysis in presence of phosphodiesterase inhibitor theophylline relative to control; type: tissue-based; settings: Female gonad; how it was run: as §1
Rattus norvegicus [8] = assay: Antihypertensive activity in spontaneous hypertensive rat model up to 40 mg/kg, po; type: functional, organism-based; set-up: dose 40 mg/kg
How it was run: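 Spontaneously hypertensive rats dosed po at up to 40 mg/kg; antihypertensive effect assessed.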

Homo sapiens [9] = species on record: Homo sapiens; assay: Binding affinity to prostanoid receptor in [8-14C]adenine-treated human psoriatic skin slices assessed as increase in c-AMP production at 25 ug/ml after 30 mins by paper chromatographic analysis relative to control
How it was run: (§2)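 Psoriatic skin biopsied from patients off medication ≥48 h, under sc 1-2% lidocaine, and cut into 10-30 mg slices. Preincubated with [14C]adenine about 60 min at 22 °C, then 45 min at 37 °C, then 30 min at 37 °C with test compound. Stopped with TCA to 2.5%, then pulverized at -70 °C and homogenized. Supernatant [14C]-cAMP expressed as fold over unmedicated slices; average of four experiments.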

Lymphocyte [10] = assay: Inhibition of antigen-induced lymphocyte (unknown origin) transformation at 10 ug/mL relative to control; type: functional
[11] = molecular target: T1, 15-hydroxyprostaglandin dehydrogenase [NAD(+)] (Homo sapiens, UniProt P15428); assay: Metabolic stability of the compound assessed as 15-hydroxyprostanoid dehydrogenase (unknown origin)-mediated metabolite formation; type: ADME
T1 sequence (P15428 whole entry): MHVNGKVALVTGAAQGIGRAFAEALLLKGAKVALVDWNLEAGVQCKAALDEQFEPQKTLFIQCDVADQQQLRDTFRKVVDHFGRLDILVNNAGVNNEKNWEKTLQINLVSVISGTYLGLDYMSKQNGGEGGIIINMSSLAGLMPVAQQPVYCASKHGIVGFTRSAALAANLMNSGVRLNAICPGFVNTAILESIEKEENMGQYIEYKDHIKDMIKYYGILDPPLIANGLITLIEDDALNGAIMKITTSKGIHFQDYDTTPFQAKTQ

Canis familiaris = assay: Antisecretory activity in dog assessed as reduction of gastric acid release at 12.3 mg/kg, po; type: functional, organism-based; set-up: dose 12.3 mg/kg; settings: Canis lupus familiaris, Stomach
How it was run: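 Given orally to dogs at 12.3 mg/kg; gastric acid antisecretory effect assessed.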

Mus musculus [12] = species on record: Mus musculus; assay: Binding affinity to prostanoid receptor in [8-14C]adenine-treated CD-1 mouse ovary assessed as increase in c-AMP production at 0.1 ug/ml after 30 mins by paper chromatographic analysis in presence of phosphodiesterase inhibitor theophylline relative to control; type: tissue-based; settings: Female gonad; how it was run: as §1
Homo sapiens [13] = species on record: Homo sapiens; assay: Binding affinity to prostanoid receptor in [8-14C]adenine-treated human psoriatic skin slices assessed as increase in c-AMP production at 50 ug/ml after 30 mins by paper chromatographic analysis relative to control; how it was run: as §2
Lymphocyte [14] = assay: Inhibition of antigen-induced lymphocyte (unknown origin) transformation at 1 ug/mL relative to control; type: functional
Homo sapiens [15] = species on record: Homo sapiens; assay: Binding affinity to prostanoid receptor in [8-14C]adenine-treated human psoriatic skin slices assessed as increase in c-AMP production at 100 ug/ml after 30 mins by paper chromatographic analysis relative to control; how it was run: as §2
Homo sapiens [16] = species on record: Homo sapiens; assay: Binding affinity to prostanoid receptor in [8-14C]adenine-treated human psoriatic skin slices assessed as increase in c-AMP production at 200 ug/ml after 30 mins by paper chromatographic analysis relative to control; how it was run: as §2
Homo sapiens [17] = species on record: Homo sapiens; assay: Binding affinity to prostanoid receptor in [8-14C]adenine-treated human psoriatic skin slices assessed as increase in c-AMP production at 10 ug/ml after 30 mins by paper chromatographic analysis relative to control; how it was run: as §2
Mus musculus [18] = species on record: Mus musculus; assay: Binding affinity to prostanoid receptor in [8-14C]adenine-treated CD-1 mouse ovary assessed as increase in c-AMP production at 0.05 ug/ml after 30 mins by paper chromatographic analysis in presence of phosphodiesterase inhibitor theophylline relative to control; type: tissue-based; settings: Female gonad; how it was run: as §1
Mus musculus [19] = species on record: Mus musculus; assay: Binding affinity to prostanoid receptor in [8-14C]adenine-treated CD-1 mouse ovary assessed as increase in c-AMP production at 0.01 ug/ml after 30 mins by paper chromatographic analysis in presence of phosphodiesterase inhibitor theophylline relative to control; type: tissue-based; settings: Female gonad; how it was run: as §1

Structure (SMILES): CCCCCC(O)CCCC(CCCCCCC(=O)O)C(C)=O (stereo not drawn)
fold change (FC) (Mus musculus [1]): 2
fold change (FC) (Mus musculus [2]): 14
fold change (FC) (Mus musculus [3]): 16
fold change (FC) (Mus musculus [4]): 23
INH (Rattus norvegicus [5]): 1700 ngequiv
fold change (FC) (Mus musculus [6]): 11
fold change (FC) (Mus musculus [7]): 16

Structure (SMILES): CCCCC[C@H](O)CC[C@H]1CCC(=O)[C@@H]1CCCCCCC(=O)O
fold change (FC) (Mus musculus [1]): 10
fold change (FC) (Mus musculus [2]): 26
fold change (FC) (Mus musculus [3]): 19
INH (Rattus norvegicus [5]): 10 ngequiv
fold change (FC) (Mus musculus [6]): 25

Structure (SMILES): CS(=O)(=O)C(CCCCCCC(=O)O)CCCC(O)COc1ccc(F)cc1 (stereo not drawn)
fold change (FC) (Mus musculus [1]): 1
fold change (FC) (Mus musculus [2]): 23
fold change (FC) (Mus musculus [4]): 27
INH (Rattus norvegicus [5]): 1.11 µgequiv

Structure (SMILES): CCCCCC(O)CCCC(CCCCCCC(=O)O)SC (mixture of isomers)
fold change (FC) (Mus musculus [1]): 2.5
fold change (FC) (Mus musculus [2]): 35
fold change (FC) (Mus musculus [4]): 24
INH (Rattus norvegicus [5]): 0.77 µgequiv

Structure (SMILES): CCCCCC(O)CCCC(CCCCCCC(=O)O)[S+](C)[O-] (mixture of isomers)
fold change (FC) (Mus musculus [1]): 4
fold change (FC) (Mus musculus [2]): 40
fold change (FC) (Mus musculus [4]): 57
INH (Rattus norvegicus [5]): 7.14 µgequiv

Structure (SMILES): CCCCCC(O)CCCCCS(=O)(=O)CCCCCCCC(=O)O (racemic)
fold change (FC) (Mus musculus [2]): 0.5
fold change (FC) (Mus musculus [4]): 1

Structure (SMILES): CCCCC[C@H](O)/C=C/[C@H]1[C@H](O)CC(=O)[C@@H]1CCCCCCC(=O)O [ALPROSTADIL]
fold change (FC) (Mus musculus [1]): 54
fold change (FC) (Homo sapiens [17]): 10
fold change (FC) (Mus musculus [18]): 29
inhibition at 10 µg/mL (Lymphocyte [10]): 82%
fold change (FC) (Mus musculus [12]): 25
fold change (FC) (Mus musculus [19]): 8

The next lines start with results.

fold change (FC) (Mus musculus [1]): 14
fold change (FC) (Mus musculus [2]): 27
fold change (FC) (Homo sapiens [9]): 2.5
Stability [11]: Stable
fold change (FC) (Mus musculus [12]): 2
fold change (FC) (Homo sapiens [13]): 3.4
fold change (FC) (Mus musculus [4]): 38
fold change (FC) (Homo sapiens [15]): 3.5
INH (Rattus norvegicus [5]): 0.67 µgequiv
fold change (FC) (Mus musculus [6]): 24
fold change (FC) (Homo sapiens [16]): 2.7
Structure (SMILES): CCCCCC(O)CCCC(CCCCCCC(=O)O)S(C)(=O)=O (mixture of isomers)
Activity (Rattus norvegicus [8]): inactive
inhibition at 10 µg/mL (Lymphocyte [10]): 88%
Activity (Canis familiaris): inactive
inhibition at 1 µg/mL (Lymphocyte [14]): 30%

fold change (FC) (Mus musculus [1]): 0.7
fold change (FC) (Mus musculus [2]): 2
fold change (FC) (Mus musculus [4]): 10
Structure (SMILES): CCCCCC(O)CCCC(CCCCCCC(=O)O)S(=O)(=O)CCO (mixture of isomers)

fold change (FC) (Mus musculus [1]): 1.5
fold change (FC) (Mus musculus [2]): 4
fold change (FC) (Mus musculus [4]): 14
Structure (SMILES): CCCCCC(O)CCCC(CCCCCCC(=O)O)SCCO (mixture of isomers)
